Measured values from ChEMBL document CHEMBL1268915, “Optimization of a series of dipeptides with a P3 threonine residue as non-covalent inhibitors of the chymotrypsin-like activity of the human 20S proteasome” (Bioorg Med Chem Lett, 2010).
Activity calls are given as the source filed them. The calls are words filed in the database; no cut-off is given here.

What was measured:
Trypsin (Homo sapiens) = Trypsin (Homo sapiens) (UniProt P07477+P07478+P35030); test: Inhibition of human trypsin at 100 uM; type: protein assay
[1] = Binding affinity to chymotrypsin-like activity of 20S proteasome
[2] = target: Plasminogen (Homo sapiens) (UniProt P00747); test: Inhibition of human plasmin at 100 uM
Chain of Plasminogen (Homo sapiens) (P00747 97-580 limits assumed): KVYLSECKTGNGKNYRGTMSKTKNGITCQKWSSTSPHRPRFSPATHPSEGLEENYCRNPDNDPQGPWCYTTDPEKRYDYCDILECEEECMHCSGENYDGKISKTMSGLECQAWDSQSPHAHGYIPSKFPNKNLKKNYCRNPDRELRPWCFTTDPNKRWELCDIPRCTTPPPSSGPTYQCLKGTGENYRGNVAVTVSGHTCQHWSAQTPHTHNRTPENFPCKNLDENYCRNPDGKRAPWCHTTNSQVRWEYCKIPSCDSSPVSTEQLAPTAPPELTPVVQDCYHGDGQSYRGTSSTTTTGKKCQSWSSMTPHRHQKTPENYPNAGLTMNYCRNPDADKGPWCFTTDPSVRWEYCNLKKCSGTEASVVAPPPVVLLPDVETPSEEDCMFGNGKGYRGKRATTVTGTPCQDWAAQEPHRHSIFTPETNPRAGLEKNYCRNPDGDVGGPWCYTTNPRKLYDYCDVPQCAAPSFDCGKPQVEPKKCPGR
Chain of Plasminogen (Homo sapiens) (P00747 581-810 limits assumed): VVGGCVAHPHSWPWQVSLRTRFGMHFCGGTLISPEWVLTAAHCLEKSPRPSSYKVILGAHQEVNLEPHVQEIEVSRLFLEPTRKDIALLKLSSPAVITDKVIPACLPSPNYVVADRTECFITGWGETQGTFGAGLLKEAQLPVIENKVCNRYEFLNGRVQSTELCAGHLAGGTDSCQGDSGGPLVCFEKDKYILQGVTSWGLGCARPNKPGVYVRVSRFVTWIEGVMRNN

[3] = target: T1, Coagulation factor XII (Homo sapiens) (UniProt P00748); test: Inhibition of human coagulation factor beta 12a at 100 uM
T1 sequence (whole entry): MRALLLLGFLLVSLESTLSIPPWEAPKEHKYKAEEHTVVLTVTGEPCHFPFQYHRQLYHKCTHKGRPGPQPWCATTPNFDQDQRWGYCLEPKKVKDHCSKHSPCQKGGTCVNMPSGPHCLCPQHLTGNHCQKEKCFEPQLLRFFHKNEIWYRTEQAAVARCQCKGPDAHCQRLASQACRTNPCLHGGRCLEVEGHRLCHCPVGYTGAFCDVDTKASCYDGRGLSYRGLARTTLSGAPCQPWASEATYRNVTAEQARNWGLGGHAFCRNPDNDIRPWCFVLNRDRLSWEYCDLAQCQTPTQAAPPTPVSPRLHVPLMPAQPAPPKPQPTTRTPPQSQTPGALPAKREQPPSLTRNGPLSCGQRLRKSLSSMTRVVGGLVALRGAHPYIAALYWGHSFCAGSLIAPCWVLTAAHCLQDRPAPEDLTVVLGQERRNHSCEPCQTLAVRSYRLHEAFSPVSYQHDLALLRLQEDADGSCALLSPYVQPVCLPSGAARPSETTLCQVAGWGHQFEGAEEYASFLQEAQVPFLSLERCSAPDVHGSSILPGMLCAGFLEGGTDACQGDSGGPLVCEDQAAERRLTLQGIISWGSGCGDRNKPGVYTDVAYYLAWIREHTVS

Homo sapiens [4] = organism: Homo sapiens; test: Inhibition of human chymotrypsin at 100 uM
[5] = target: T2, Calpain-1 catalytic subunit (Homo sapiens) (UniProt P07384); test: Inhibition of human calpain 1 at 100 uM
T2 sequence (whole entry): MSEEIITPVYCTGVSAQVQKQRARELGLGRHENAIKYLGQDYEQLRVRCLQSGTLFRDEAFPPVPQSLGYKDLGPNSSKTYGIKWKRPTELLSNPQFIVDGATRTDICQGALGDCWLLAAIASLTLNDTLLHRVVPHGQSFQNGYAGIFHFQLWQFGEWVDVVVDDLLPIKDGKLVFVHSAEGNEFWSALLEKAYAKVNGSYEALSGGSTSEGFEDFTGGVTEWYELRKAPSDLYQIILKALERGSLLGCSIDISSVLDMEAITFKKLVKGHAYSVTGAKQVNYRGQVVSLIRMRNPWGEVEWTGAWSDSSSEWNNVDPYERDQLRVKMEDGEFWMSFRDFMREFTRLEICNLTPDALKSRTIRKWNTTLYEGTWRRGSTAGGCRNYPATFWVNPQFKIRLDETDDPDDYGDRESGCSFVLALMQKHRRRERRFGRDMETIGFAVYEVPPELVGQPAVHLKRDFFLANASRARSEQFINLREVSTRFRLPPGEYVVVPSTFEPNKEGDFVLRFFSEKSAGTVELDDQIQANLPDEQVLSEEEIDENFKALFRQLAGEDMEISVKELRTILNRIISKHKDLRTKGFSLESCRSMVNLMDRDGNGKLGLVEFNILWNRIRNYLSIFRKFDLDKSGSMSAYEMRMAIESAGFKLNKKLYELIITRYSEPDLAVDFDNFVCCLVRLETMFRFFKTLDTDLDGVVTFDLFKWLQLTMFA

[6] = target: Prothrombin (Homo sapiens) (UniProt P00734); test: Inhibition of human thrombin at 100 uM
[7] = (§1) Inhibition of TNF-alpha-induced NF-kappaB activation in human HEK293 cells after 3 hrs by luciferase reporter gene assay; type: cell-based; conditions: HEK293, 3 h
Outline: (§2)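 NF-κB-luciferase reporter in HEK293 cells (10,000 per well). Cells were pre-incubated with compound for 1 h, then stimulated with 10 ng/ml TNF-α for 3 h with compound still present. IC50 and percentage inhibition were reported as means of at least three independent experiments.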

HEK293 = test: as §1; type: cell-based; set-up: concentration or dose not given beside the values; conditions: dose or concentration not given here; outline: as §2
Homo sapiens [8] = organism: Homo sapiens; test: Inhibition of human elastase at 100 uM
[9] = Cytotoxicity against human Calu6 cells assessed as cellular ATP level after 72 hrs by luminescence-based ATPlite assay; type: cell-based, Calu-6; conditions: read-out: LC50
Outline: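 Calu6 cells, 2000 per well, incubated with compound for 72 h. Viability read as cellular ATP by luminescence (ATPlite). Values are means of at least three independent experiments.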

[10] = target: Cathepsin B (Homo sapiens) (UniProt P07858); test: Inhibition of human cathepsin B at 100uM
[11] = target: Procathepsin L (Homo sapiens) (UniProt P07711); test: Inhibition of human cathepsin L at 100uM
Chain of Procathepsin L (Homo sapiens) (P07711 114-333 limits assumed): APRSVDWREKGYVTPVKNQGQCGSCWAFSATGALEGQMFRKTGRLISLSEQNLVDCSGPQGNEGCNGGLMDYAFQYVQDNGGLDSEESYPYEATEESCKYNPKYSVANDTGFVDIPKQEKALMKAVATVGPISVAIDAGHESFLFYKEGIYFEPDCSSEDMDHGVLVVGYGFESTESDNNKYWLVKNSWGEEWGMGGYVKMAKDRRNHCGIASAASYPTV

[12] = Inhibition of chymotrypsin-like activity of human 20s proteasome beta2 subunit in human erythrocyte assessed as hydrolysis of Ac-WLA-AMC fluorogenic substrate
[13] = target: Tissue-type plasminogen activator (Homo sapiens) (UniProt P00750); test: Inhibition of tissue plasminogen activator at 100 uM
Chain of Tissue-type plasminogen activator (Homo sapiens) (P00750 36-562 limits assumed): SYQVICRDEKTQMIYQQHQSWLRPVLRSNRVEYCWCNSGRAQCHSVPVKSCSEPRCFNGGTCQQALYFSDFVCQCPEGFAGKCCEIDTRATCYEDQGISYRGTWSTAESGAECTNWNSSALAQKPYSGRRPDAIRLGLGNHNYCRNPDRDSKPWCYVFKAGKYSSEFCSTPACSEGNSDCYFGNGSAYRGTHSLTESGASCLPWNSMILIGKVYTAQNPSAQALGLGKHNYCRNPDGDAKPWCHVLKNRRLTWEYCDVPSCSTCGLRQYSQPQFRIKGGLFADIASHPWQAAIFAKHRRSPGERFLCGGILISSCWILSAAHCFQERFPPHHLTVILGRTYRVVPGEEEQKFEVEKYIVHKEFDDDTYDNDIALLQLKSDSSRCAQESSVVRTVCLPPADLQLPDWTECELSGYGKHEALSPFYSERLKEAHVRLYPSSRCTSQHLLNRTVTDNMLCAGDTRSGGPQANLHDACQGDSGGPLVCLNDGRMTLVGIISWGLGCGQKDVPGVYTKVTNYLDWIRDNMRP

[14] = Inhibition of chymotrypsin-like activity of human 20s proteasome beta-1 subunit in human erythrocyte assessed as hydrolysis of Ac-WLA-AMC fluorogenic substrate
[15] = Inhibition of chymotrypsin-like activity of human 20s proteasome beta5 subunit in human erythrocyte assessed as hydrolysis of Ac-WLA-AMC fluorogenic substrate

SMILES	inhibition (Trypsin (Homo sapiens))	Ki [1]	inhibition [2]	inhibition [3]	inhibition (Homo sapiens [4])	inhibition [5]	inhibition [6]	IC50 [7]	inhibition (HEK293)	inhibition (Homo sapiens [8])	CC50 at 72 h [9]	inhibition [10]	inhibition [11]	IC50 [12]	inhibition [13]	IC50 [14]	IC50 [15]
CC(C)C[C@H](NC(=O)[C@H](Cc1ccccc1)NC(=O)c1cnccn1)B(O)O [BORTEZOMIB]	Active	0.55 nM	Active	Active	Active	Active	Active	10 nM	100%	Active	6.1 nM	Active	Active	> 20000 nM	Active	> 20000 nM	–
C=CCNC(=O)[C@H](CCc1ccccc1)NC(=O)[C@@H](NC(=O)c1ccc(OCc2ccccc2)cc1)[C@@H](C)O	Active	–	Active	Active	Active	Active	Active	880 nM	99%	Active	2800 nM	Active	Active	> 20000 nM	Active	> 20000 nM	100 nM
